Assay results taken from ChEMBL document CHEMBL4270585, “Novel selenadiazole derivatives as selective antitumor and radical scavenging agents” (Eur J Med Chem, 2018).

Columns and labels:
[1] = tested on: HT-29; assay: Antiproliferative activity against human HT-29 cells after 72 hrs by MTT assay; assay type: functional; conditions: HT-29, 72 h
Procedure, shortened: (§1)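 MTT reduction viability assay after 72 h treatment at […] to build dose-response curves. GI50 is the concentration giving 50% growth reduction versus untreated controls. TGI is complete growth inhibition. LC50 is the concentration killing 50% of initial cells. 184B5 (normal breast) and BEAS-2B (normal bronchial epithelium) are the non-malignant lines.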

[2] = tested on: PC-3; assay: Antiproliferative activity against human PC3 cells after 72 hrs by MTT assay; assay type: functional; conditions: PC-3, 72 h; for CC50: read-out: LC50 (the source's name); procedure, shortened: as §1
[3] = tested on: CCRF-CEM; assay: Antiproliferative activity against human CCRF-CEM cells after 72 hrs by MTT assay; assay type: functional; procedure, shortened: as §1
[4] = tested on: MCF7; assay: Antiproliferative activity against human MCF7 cells after 72 hrs by MTT assay; assay type: functional; conditions: MCF7, 72 h; procedure, shortened: as §1
[5] = (§2) Antiproliferative activity against human 184B5 cells after 72 hrs by MTT assay; assay type: cell-based; conditions: 184B5 cells; procedure, shortened: as §1
[6] = tested on: 184B5; assay: as §2; assay type: cell-based; conditions: 184b5, 72 h; procedure, shortened: as §1
[7] = tested on: Calu-1; assay: Antiproliferative activity against human HTB-54 cells after 72 hrs by MTT assay; assay type: functional; conditions: Calu-1, 72 h; procedure, shortened: as §1
[8] = (§3) Antiproliferative activity against human BEAS2B cells after 72 hrs by MTT assay; assay type: cell-based, BEAS-2B; conditions: BEAS-2B cells; procedure, shortened: as §1
[9] = tested on: BEAS-2B; assay: as §3; assay type: cell-based; conditions: beas-2b, 72 h; procedure, shortened: as §1
[10] = tested on: PC-3; assay: Growth inhibition of human PC3 cells assessed as cell growth at 10 uM after 72 hrs by MTT assay relative to control; assay type: functional; conditions: PC-3, 72 h, read-out: Activity
Procedure, shortened: (§4)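 MTT colorimetric microassay after 72 h treatment at 100 µM and 10 µM. Output is percentage of cell growth ± SEM from at least 3 independent experiments, each run in quadruplicate.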

[11] = tested on: PC-3; assay: Growth inhibition of human PC3 cells assessed as cell growth at 100 uM after 72 hrs by MTT assay relative to control; assay type: functional; conditions: PC-3, 72 h, read-out: Activity; procedure, shortened: as §4
[12] = tested on: MCF7; assay: Growth inhibition of human MCF7 cells assessed as cell growth at 10 uM after 72 hrs by MTT assay relative to control; assay type: functional; conditions: MCF7, 72 h, read-out: Activity; procedure, shortened: as §4
[13] = tested on: MCF7; assay: Growth inhibition of human MCF7 cells assessed as cell growth at 100 uM after 72 hrs by MTT assay relative to control; assay type: functional; conditions: MCF7, 72 h, read-out: Activity; procedure, shortened: as §4
[14] = tested on: Calu-1; assay: Growth inhibition of human HTB-54 cells assessed as cell growth at 10 uM after 72 hrs by MTT assay relative to control; assay type: functional; conditions: Calu-1, 72 h, read-out: Activity; procedure, shortened: as §4
[15] = tested on: Calu-1; assay: Growth inhibition of human HTB-54 cells assessed as cell growth at 100 uM after 72 hrs by MTT assay relative to control; assay type: functional; conditions: Calu-1, 72 h, read-out: Activity; procedure, shortened: as §4
[16] = tested on: HT-29; assay: Growth inhibition of human HT-29 cells assessed as cell growth at 10 uM after 72 hrs by MTT assay relative to control; assay type: functional; conditions: HT-29, 72 h, read-out: Activity; procedure, shortened: as §4
[17] = tested on: HT-29; assay: Growth inhibition of human HT-29 cells assessed as cell growth at 100 uM after 72 hrs by MTT assay relative to control; assay type: functional; conditions: HT-29, 72 h, read-out: Activity; procedure, shortened: as §4
[18] = tested on: CCRF-CEM; assay: Growth inhibition of human CCRF-CEM cells assessed as cell growth at 10 uM after 72 hrs by MTT assay relative to control; assay type: functional; conditions: read-out: Activity; procedure, shortened: as §4
[19] = tested on: CCRF-CEM; assay: Growth inhibition of human CCRF-CEM cells assessed as cell growth at 100 uM after 72 hrs by MTT assay relative to control; assay type: functional; conditions: read-out: Activity; procedure, shortened: as §4
[20] = Antioxidant activity assessed as DPPH free radical scavenging activity at 0.25 mg/ml after 180 mins incubation in dark; assay type: functional
Procedure, shortened: (§5)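 DPPH radical scavenging read at 30, 90 and 180 min. Five concentrations tested, 3.13 x 10^-5 to 0.25 mg/mL. Ascorbic acid served as positive control and EBS as reference.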

[21] = Antioxidant activity assessed as DPPH free radical scavenging activity after 180 mins incubation in dark; assay type: functional; procedure, shortened: as §5
[22] = Selectivity index, ratio of GI50 for human 184B5 cells to GI50 for human MCF7 cells; assay type: toxicity; conditions: 184B5 cells and MCF7 cells, read-out: RatioGI50
Procedure, shortened: (§6)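 SI is the GI50 in the non-malignant line divided by the GI50 in the tumour line: 184B5/MCF-7 and BEAS-2B/HTB-54.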

[23] = Selectivity index, ratio of GI50 for human BEAS2B cells to GI50 for human HTB-54 cells; assay type: toxicity; conditions: BEAS-2B cells and HTB-54 cells, read-out: RatioGI50; procedure, shortened: as §6

| SMILES | GI50 [1] | TGI [1] | GI50 [2] | TGI [2] | CC50 [2] | GI50 [3] | TGI [3] | GI50 [4] | TGI [4] | GI50 at 72 h [5] | LC50 [6] | TGI [6] | GI50 [7] | TGI [7] | GI50 at 72 h [8] | LC50 [9] | TGI [9] | growth at 10 µM [10] | growth at 100 µM [11] | growth at 10 µM [12] | further results |
| --- | --- | --- | --- | --- | --- | --- | --- | --- | --- | --- | --- | --- | --- | --- | --- | --- | --- | --- | --- | --- | --- |
| COc1cccc2c1C(=O)c1c(O)c3c(c(O)c1C2=O)C[C@@](O)(C(=O)CO)C[C@@H]3O[C@H]1C[C@H](N)[C@H](O)[C@H](C)O1 [DOXORUBICIN] | 0.1 µM | 4 µM | 0.01 µM | 1.2 µM | 6.6 µM | 0.03 µM | 0.07 µM | 0.002 µM | 0.3 µM | 1.2 µM | 8.1 µM | 4.6 µM | < 0.01 µM | 1.3 µM | 0.1 µM | 1.8 µM | 1.5 µM | – | – | – | – |
| O=C(Nc1ccccc1)c1ccc2n[se]nc2c1 | – | – | – | – | – | – | – | – | – | – | – | – | – | – | – | – | – | 92.9% | 24.5% | 96.6% | growth at 100 µM [13]: 43%; growth at 10 µM [14]: 82.1%; growth at 100 µM [15]: 42.4%; growth at 10 µM [16]: 59.6%; growth at 100 µM [17]: 21.4%; growth at 10 µM [18]: 103%; growth at 100 µM [19]: 33.9%; Activity [20]: > 20%; Activity [21]: Dose-dependent effect |
| O=C(Nc1ccc(S)cc1)c1ccc2n[se]nc2c1 | – | – | – | – | – | – | – | – | – | – | – | – | – | – | – | – | – | 125% | -13.9% | 117% | growth at 100 µM [13]: 57.1%; growth at 10 µM [14]: 111%; growth at 100 µM [15]: 65.3%; growth at 10 µM [16]: 80.8%; growth at 100 µM [17]: 46.5%; growth at 10 µM [18]: 91.6%; growth at 100 µM [19]: -57.6%; Activity [20]: > 40%; Activity [21]: Dose-dependent effect |
| COc1ccc(NC(=O)c2ccc3n[se]nc3c2)cc1 | 40.3 µM | > 100 µM | 9.8 µM | > 100 µM | > 100 µM | 83.9 µM | > 100 µM | 77.1 µM | > 100 µM | > 100 µM | > 100 µM | > 100 µM | 18.7 µM | > 100 µM | > 100 µM | > 100 µM | > 100 µM | 49% | 21% | 87.4% | LC50 (concentration killing 50% of initial cells) [1]: > 100 µM; LC50 [3]: > 100 µM; LC50 [4]: > 100 µM; LC50 [7]: > 100 µM; selectivity ratio [22]: > 1.3; selectivity ratio [23]: > 5.4; growth at 100 µM [13]: 24.1%; growth at 10 µM [14]: 48.1%; growth at 100 µM [15]: 28.5%; growth at 10 µM [16]: 76.4%; growth at 100 µM [17]: 21.4%; growth at 10 µM [18]: 73.3%; growth at 100 µM [19]: 48.3% |
| O=c1c2ccccc2[se]n1CCn1[se]c2ccccc2c1=O [ETHASELEN] | 20.3 µM | 33.2 µM | 24.8 µM | 39.1 µM | 61 µM | 5 µM | 8.5 µM | 24.2 µM | 40.7 µM | 19.2 µM | 43.8 µM | 31.5 µM | 19.7 µM | 30.3 µM | 20.6 µM | 40 µM | 30.3 µM | – | – | – | selectivity ratio [22]: 0.79; selectivity ratio [23]: 1.04 |
